{
  "source": "ChEMBL document CHEMBL2331234",
  "about": "“Novel analgesic/anti-inflammatory agents: 1,5-diarylpyrrole nitrooxyalkyl ethers and related compounds as cyclooxygenase-2 inhibiting nitric oxide donors” (J Med Chem, 2013)",
  "key": {"Rattus norvegicus [1]": {"tested_on": "Rattus norvegicus", "assay": "Antiinflammatory activity in Sprague-Dawley/Wistar rat assessed as decrease in carrageenan-induced hyperalgesia at 20 mg/kg, po administered 4 hrs after carrageenan-challenge measured after 30 mins (reference value: 34.8 +/- 3.0 g)", "assay_type": "functional"}, "Bos taurus": {"organism": "Bos taurus", "assay": "(§1) Inhibition of interleukin 1 beta-induced glycosaminoglycan release in bovine articular cartilage of metacarpophalangeal joints of feet treated 48 hrs after interleukin 1beta-challenge by DMB colorimetric assay", "assay_type": "functional", "how_it_was_run": "(§2)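 Bovine metacarpophalangeal cartilage slices (about 100 mg per well) were cultured in serum-free DMEM at 37 °C, 5% CO2, with medium changed on days 1 and 2. On day 3 the slices were challenged with IL-1β 30 ng/mL plus compound for 48 h. GAG release was measured by the DMB (Farndale) assay and expressed as % of IL-1β alone, n = 3. EC50 is given with 95% CI.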"}, "[2]": {"assay": "as §1", "assay_type": "functional, Bos taurus", "how_it_was_run": "as §2"}, "Rattus norvegicus [3]": {"tested_on": "Rattus norvegicus", "assay": "Antiinflammatory activity in Sprague-Dawley/Wistar rat assessed as decrease in carrageenan-induced hyperalgesia at 10 mg/kg, po administered 4 hrs after carrageenan-challenge measured after 60 mins (reference value: 33.9 +/- 3.7 g)", "assay_type": "functional"}, "[4]": {"target": "Prostaglandin G/H synthase 1 (Homo sapiens, UniProt P23219)", "sequence (P23219 whole entry)": "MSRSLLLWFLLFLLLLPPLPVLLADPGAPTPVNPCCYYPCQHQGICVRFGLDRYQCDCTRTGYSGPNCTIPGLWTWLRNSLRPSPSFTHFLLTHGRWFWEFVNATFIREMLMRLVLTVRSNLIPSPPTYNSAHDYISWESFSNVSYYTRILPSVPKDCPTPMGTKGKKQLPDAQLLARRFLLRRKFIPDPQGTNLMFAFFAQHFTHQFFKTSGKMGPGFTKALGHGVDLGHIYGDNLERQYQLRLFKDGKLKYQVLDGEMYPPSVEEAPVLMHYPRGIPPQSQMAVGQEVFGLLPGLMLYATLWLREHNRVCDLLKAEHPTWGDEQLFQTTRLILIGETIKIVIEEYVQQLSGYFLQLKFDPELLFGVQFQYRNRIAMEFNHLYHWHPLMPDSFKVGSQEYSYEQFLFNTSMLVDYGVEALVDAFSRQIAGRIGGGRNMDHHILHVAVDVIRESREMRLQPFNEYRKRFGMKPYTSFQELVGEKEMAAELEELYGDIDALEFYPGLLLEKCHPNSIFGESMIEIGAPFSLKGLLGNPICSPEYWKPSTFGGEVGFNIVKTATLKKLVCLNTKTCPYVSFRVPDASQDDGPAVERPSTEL", "assay": "Inhibition of COX1 in human whole blood assessed as reduction in TXB2 generation", "how_it_was_run": "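Clotting assay in whole blood from three healthy volunteers with no NSAID for 2 weeks. Compounds in DMSO were added at 0.1-300 µM final. Blood clotted in glass tubes at 37 °C for 1 h. Serum TXB2 was measured by RIA as a reflection of platelet COX-1 activity driven by endogenous thrombin.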"}, "Rattus norvegicus [5]": {"tested_on": "Rattus norvegicus", "assay": "Antiinflammatory activity in Sprague-Dawley/Wistar rat assessed as decrease in carrageenan-induced hyperalgesia at 10 mg/kg, po administered 4 hrs after carrageenan-challenge measured after 30 mins (reference value: 34.8 +/- 3.0 g)", "assay_type": "functional"}, "[6]": {"target": "T1, Prostaglandin G/H synthase 1 (Mus musculus, UniProt P22437)", "T1 sequence (P22437 whole entry)": "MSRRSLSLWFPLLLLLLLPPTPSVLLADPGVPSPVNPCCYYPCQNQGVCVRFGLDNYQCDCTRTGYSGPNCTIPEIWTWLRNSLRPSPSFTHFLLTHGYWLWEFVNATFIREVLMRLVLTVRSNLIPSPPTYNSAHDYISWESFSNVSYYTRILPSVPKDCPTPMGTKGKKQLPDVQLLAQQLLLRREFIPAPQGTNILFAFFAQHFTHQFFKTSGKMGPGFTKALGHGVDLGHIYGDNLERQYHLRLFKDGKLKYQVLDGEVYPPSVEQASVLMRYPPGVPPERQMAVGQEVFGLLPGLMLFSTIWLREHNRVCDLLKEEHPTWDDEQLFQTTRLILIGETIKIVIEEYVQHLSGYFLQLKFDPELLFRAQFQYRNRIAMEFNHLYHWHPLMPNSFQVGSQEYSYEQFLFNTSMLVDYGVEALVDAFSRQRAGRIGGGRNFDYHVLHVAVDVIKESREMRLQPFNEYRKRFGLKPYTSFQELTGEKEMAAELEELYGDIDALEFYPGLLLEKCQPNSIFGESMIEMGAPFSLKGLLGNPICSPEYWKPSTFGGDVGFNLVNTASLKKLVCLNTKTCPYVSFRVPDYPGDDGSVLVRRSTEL", "assay": "Inhibition of arachidonic acid-induced COX1 activity in mouse J774 cells assessed as decrease in PGE2 levels incubated for 15 mins prior to arachidonic acid-challenge measured after 30 mins by RIA", "assay_type": "cell-based", "how_it_was_run": "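Cells were in DMEM with 10% FBS and adhered for 2 h at 37 °C. They were pretreated with compound (10 µM; 0.1-1 µM where inhibition exceeded 50%) for 15 min, then given 15 µM arachidonic acid for 30 min at 37 °C. Supernatant PGE2 was measured by RIA. Triplicate wells were used and the mean of three experiments reported. IC50 came from a variable-slope sigmoidal fit.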"}, "Rattus norvegicus [7]": {"tested_on": "Rattus norvegicus", "assay": "Antiinflammatory activity in Sprague-Dawley/Wistar rat assessed as decrease in carrageenan-induced paw edema at 20 mg/kg, po administered 3 hrs 30 mins after carrageenan-challenge measured after 60 mins (reference value: 2.48 +/- 0.06 mL)", "assay_type": "functional"}, "Aorta [8]": {"tested_on": "Aorta", "assay": "Vasorelaxant activity in Wistar rat endothelium-removed thoracic aortic rings assessed as reduction of KCl-induced vasoconstriction at 0.001 uM to 10 uM treated after KCl-challenge in presence of guanylate cyclase inhibitor 1H-[1,2,4]-oxadiazolo[4,3-a]quinoxalin-1-one", "assay_type": "functional, tissue-based", "how_it_was_run": "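Endothelium-denuded aortic rings from male Wistar rats (250-350 g) were preincubated with ODQ 1 µM. Rings were contracted with KCl 30 mM, then given 3-fold increasing concentrations from 1 nM to 10 µM. Emax is the % relaxation of KCl tone. pIC50 was calculated when efficacy reached 50%, from 6-10 experiments.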"}, "Aorta [9]": {"tested_on": "Aorta", "assay": "Vasorelaxant activity in Wistar rat endothelium-removed thoracic aortic rings assessed as reduction of KCl-induced vasoconstriction treated after KCl-challenge", "assay_type": "functional, tissue-based", "how_it_was_run": "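Thoracic aortic rings from male Wistar rats (250-350 g), endothelium removed by rubbing; removal confirmed as <10% relaxation to ACh 10 µM in KCl 30 mM-contracted rings. Rings contracted with KCl 30 mM; at plateau, 3-fold increasing compound concentrations (1 nM-10 µM) added. Isometric tension recorded. Emax given as % of KCl tone; pIC50 as -log molar concentration halving that tone. 6-10 experiments; also run with ODQ 1 µM.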"}, "Rattus norvegicus [10]": {"tested_on": "Rattus norvegicus", "assay": "Antiinflammatory activity in Sprague-Dawley/Wistar rat assessed as decrease in carrageenan-induced hyperalgesia at 20 mg/kg, po administered 4 hrs after carrageenan-challenge measured after 60 mins (reference value: 33.9 +/- 3.7 g)", "assay_type": "functional"}, "Rattus norvegicus [11]": {"tested_on": "Rattus norvegicus", "assay": "Antiinflammatory activity in Sprague-Dawley/Wistar rat assessed as decrease in carrageenan-induced hyperalgesia at 10 mg/kg, po administered 4 hrs after carrageenan-challenge measured after 120 mins (reference value: 31.4 +/- 3.7 g)", "assay_type": "functional"}, "Rattus norvegicus [12]": {"tested_on": "Rattus norvegicus", "assay": "Antiinflammatory activity in Sprague-Dawley/Wistar osteoarthritis model rat assessed as decrease in monoiodoacetate-induced hyperalgesia at 20 mg/kg, po bid for 14 days administered from day of monoiodoacetate-challenge […] post by paw pressure test (reference value: 32.6 +/- 2.9 g)", "assay_type": "functional"}, "Rattus norvegicus [13]": {"tested_on": "Rattus norvegicus", "assay": "Antiinflammatory activity in Sprague-Dawley/Wistar rat assessed as decrease in carrageenan-induced paw edema at 10 mg/kg, po administered 3 hrs 30 mins after carrageenan-challenge measured after 60 mins (reference value: 2.48 +/- 0.06 mL)", "assay_type": "functional"}},
  "note": "Calls of active or inactive are those of the source. No cut-off for these calls is given here.",
  "data": [
    {"compound": "Cc1c(CCOCCO[N+](=O)[O-])cc(-c2ccc(S(C)(=O)=O)cc2)n1-c1ccc(F)cc1", "values": [
      {"measurement": "Activity", "setting": "Rattus norvegicus [1]", "result": 56.8, "unit": "g"},
      {"measurement": "inhibition", "setting": "Bos taurus", "result": "Dose-dependent effect"},
      {"measurement": "IC50", "setting": "[2]", "result": 1.5, "unit": "µM"},
      {"measurement": "Activity", "setting": "Rattus norvegicus [3]", "result": 52.6, "unit": "g"},
      {"measurement": "IC50", "setting": "[4]", "result": 31.2, "unit": "µM"},
      {"measurement": "IC80", "setting": "[4]", "result": 63.3, "unit": "µM"},
      {"measurement": "inhibition", "setting": "[4]", "result": "Dose-dependent effect"},
      {"measurement": "Activity", "setting": "Rattus norvegicus [5]", "result": 55.1, "unit": "g"},
      {"measurement": "IC50", "setting": "[6]", "result": "> 10", "unit": "µM"},
      {"measurement": "Activity", "setting": "Rattus norvegicus [7]", "result": 1.92, "unit": "mL"},
      {"measurement": "Activity", "setting": "Aorta [8]", "result": "inactive"},
      {"measurement": "IC50", "setting": "Aorta [9]", "result": "≥ 10", "unit": "µM"},
      {"measurement": "pIC50", "setting": "Aorta [9]", "result": "Dose-dependent effect"},
      {"measurement": "Activity", "setting": "Rattus norvegicus [10]", "result": 49.2, "unit": "g"},
      {"measurement": "Activity", "setting": "Rattus norvegicus [11]", "result": 48.3, "unit": "g"},
      {"measurement": "Activity", "setting": "Rattus norvegicus [12]", "result": 43.5, "unit": "g"},
      {"measurement": "Activity", "setting": "Rattus norvegicus [13]", "result": 1.87, "unit": "mL"}
    ]}
  ]
}
